What was measured:
intestine = conditions: mouse, in vivo, 10 mg/kg; cited from earlier work
intestinal mucosa = assay: Intestinal toxicity by histopathological scoring; assay type: in vivo; conditions: mice, oral, 10 mg/kg/d over 7 days
How it was run: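 Mice given free test compound or cyclodextrin complexes orally at 10 mg/kg/d for 7 days; PBS group included. Intestine fixed in 10% formalin for 24 h, paraffin-embedded, sectioned at 5 μm and H&E stained. Duodenum examined at 20×. Mucosal damage graded: grade 0, normal villi; grade 1, subepithelial Gruenhagen's space at villus tips; higher grades follow.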

[1] = cited from earlier work
advanced LUAD tumors = conditions: cited from earlier work
Caco-2 monolayers = assay: Caco-2 permeability assay; assay type: in vitro ADME, Human
How it was run: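 Caco-2 cells grown in EMEM with 20% FBS and 1% PenStrep, then seeded on inserts for ~20 days to form confluent monolayers. Free test compound or its cyclodextrin complexes added apically; transport followed over 2 h, plus basolateral-to-apical for efflux. Controls: ranitidine (low), warfarin (high), talinolol (P-gp). Papp = (dQ/dt)/(C0×A); efflux ratio = Papp(B→A)/Papp(A→B). Integrity by TEER with lucifer yellow transport.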

SMILES: Cc1cc(-c2ncc(CC(=O)Nc3ccc(-c4cnccn4)cn3)cc2C)ccn1 [LGK974]
- intestinal toxicity on oral administration (intestine): induces intestinal toxicity
- intestinal mucosal damage (histopathological scoring) (intestinal mucosa): Intestinal mucosal damage was observed
- solubility in aqueous environments [1]: poorly soluble
- effect in mice with advanced LUAD tumors (advanced LUAD tumors): suppressed Wnt target genes, inhibited tumor growth and proliferation, and extended survival
- permeability across Caco-2 monolayers (Caco-2 monolayers; A → B and B → A, 2 h): high permeability
- transepithelial electrical resistance (TEER) after treatment (Caco-2 monolayers; Caco-2 monolayers, 2 h treatment): did not decrease significantly
